Test results published in ChEMBL document CHEMBL4513216, “Probing the Open Global Health Chemical Diversity Library for Multistage-Active Starting Points for Next-Generation Antimalarials” (ACS Infect Dis, 2020).

Assay: Toxicity liver stage against HepG2, at 10uM
Type: cell-based
Set-up: test concentration 10 uM, cell line HepG2-A16-CD81EGFP
Conditions: human, HepG2-A16-CD81EGFP cells; read-out: INHIBITION
Outline: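 Uninfected HepG2-A16-CD81EGFP cells, 3 × 10^3 per well, 1536-well, plated on prespotted compound at 10 μM final, parasite-free screening media added to match infected plates; puromycin 10 μM positive, DMSO 0.5% negative; run in parallel with 48 h PbLuc assay at 37 °C, 5% CO2; viability by CellTiter-Glo luminescence, normalized to controls.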

| Structure (SMILES) | cytotoxicity at 10 µM |
| --- | --- |
| O=C(c1ccsc1)N1C[C@H](N2CCOCC2)[C@@H]2OCCC[C@@H]21 | 8.28% |
| Cc1cnn(C2CCCN(C(=O)CCCOc3ccccc3F)C2)c1 (stereo unspecified) | -7.52% |
| CN(Cc1csc(-c2cccs2)n1)C(=O)CN1CCOC1=O | -0.811% |
| CC(C(=O)Nc1ccccn1)n1ccc(C(F)(F)F)n1 (stereo unspecified) | 2.74% |
| C=C(C)CNc1ccc(C(=O)N(CC)Cc2nccn2C)cn1 | -9.36% |
| CCc1cc(N2CCN(c3cnccn3)CC2)n2nc(C)c(C)c2n1 | 6.71% |
| NC(=O)c1csc(N2C[C@@H](CN3CCOCC3)[C@@H](CO)C2)n1 | 2.97% |
| CCn1ncc2c1C(COCC1CC1)CN(C(=O)c1ccncn1)C2 (stereo unspecified) | -74.8% |
| CN(Cc1ccccn1)C(=O)c1cc(CN2CCC(O)CC2)on1 | 0.852% |
| CN1CCC(N2CCN(C(C(=O)O)c3cccc4c3OCC4)CC2)CC1 (stereo unspecified) | 11% |
| CCOC(=O)N1CCN(C(=O)Cn2ccc3ncccc3c2=O)CC1 | -4.99% |
| Cc1ccc(C(=O)NC2CCN(Cc3nc(CC(C)C)no3)CC2)s1 | 7.61% |
| CC(C)=Cc1c(-c2ccccc2)ncn1CCN(C)S(C)(=O)=O | -0.334% |
| CCc1nn(C)c(Cl)c1CN1CCN(c2ccc(C(N)=O)cn2)CC1 | 9.83% |
| Cc1oncc1C(=O)N1CC2CC1(C(=O)N(C)C)C2 | -0.95% |
| COC(=O)[C@H]1C[C@@H](O)CCN1S(=O)(=O)c1ccc(F)cc1F | -3.01% |
| CCOC(C)C(=O)NCCNS(C)(=O)=O (stereo unspecified) | -5.29% |
| CCc1nc(CN(C)CC(c2cccs2)N2CCOCC2)no1 (stereo unspecified) | -2.36% |
| CC(=O)c1cc(CN2CCCCC2c2nc3cc(F)ccc3[nH]2)cs1 (stereo unspecified) | -1.08% |
| CCc1nnc2n1CCN(Cc1ncc(-c3ccccc3)o1)C2 | -3.98% |
| CCn1ncnc1C(C)NC(=O)C1CCN(C(=O)COC)CC1 (stereo unspecified) | 2.82% |
| Cc1csc2cc(C(=O)NC3CCCC3)cnc12 | 3.13% |
| CS(=O)(=O)NC(=O)c1cc(Cl)c2c(c1)OCCCO2 | -4.94% |

| Structure (SMILES) | cytotoxicity at 10 µM |
| --- | --- |
| COc1ccc2c(c1)C(C(=O)N(C)CCc1cnn(C)c1)CC(=O)N2 (stereo unspecified) | -57.2% |
| O=S(=O)(CCN1CCCC1Cn1cncn1)c1ccccc1 (stereo unspecified) | -21% |
| CC(C#N)CSc1ccccc1NCC(=O)NC(=O)NC(C)(C)C (stereo unspecified) | 11.7% |
| O=C(NCCc1nnc2n1CCC2)NCC1(c2ccc(F)cc2)CC1 | -2.23% |
| Cc1ccc(-c2nnc(CNCCn3cccn3)o2)cc1 | -26.1% |
| CC(C)c1nnc(NCc2ccsc2)o1 | -0.19% |
| O=S(=O)(CCSc1nccn1C1CC1)c1ccccc1 | -4.63% |
| NC(=O)CCC1CCCN(c2ncnc3c2Cc2ccccc2OC3)C1 (stereo unspecified) | 0.721% |
| c1cncc(COCC2C[C@@H]3OCCN(Cc4cccnc4)[C@H]3C2)c1 (stereo partly specified) | 12.2% |
| Cc1csc(N2CCC(CCN3CCCC3=O)CC2)n1 | -5.7% |
| COc1ccc(C(C)NS(=O)(=O)c2ccc3c(c2)CCC(=O)N3)cc1F (stereo unspecified) | -49.7% |
| CC(O)(CNS(=O)(=O)Cc1ccon1)c1ccsc1 (stereo unspecified) | 2.76% |
| C[C@@H]1CN(C(=O)C2(Cn3cccn3)CC2)C[C@@]1(O)C1CCC1 | 1.56% |
| C[C@@H]1C[C@H](C(F)(F)F)n2nc(C3CCN(S(C)(=O)=O)CC3)cc2N1 | -16.9% |
| Cc1ccc(CNC(=O)NCC(=O)N2CCCC2)c(N2CCCC2)c1 | 5.84% |
| CC(C)Cc1cc(C(=O)NCCN2CCCS2(=O)=O)[nH]n1 | -7.39% |
| Cc1ccc(CN2CCC[C@]3(C(=O)O)CN(c4ncccn4)C[C@@H]3C2)o1 | -11.3% |
| Cc1ccnc(N2Cc3cnn(Cc4ccc(F)cc4)c3C2)n1 | 3.59% |
| CN(C)S(=O)(=O)c1ccc(CNC(=O)C2CC(=O)N(C(C)(C)C)C2)cc1 (stereo unspecified) | 2.13% |
| CN(C)C(=O)c1cc2c(s1)CCN(C(=O)CCCN1CCCCC1)C2 | -41.4% |
| O=C1CC2(CCCCN2C(=O)c2ccncc2)CN1CC1CC1 (stereo unspecified) | 2.17% |
| Cc1cccc(CN2CCC3(CCN(c4ncccn4)CC3)C2=O)c1 | 5.32% |
| Cc1nc(C)c(CN2CCOC(CNc3cccnn3)C2)s1 (stereo unspecified) | -1.71% |

| Structure (SMILES) | cytotoxicity at 10 µM |
| --- | --- |
| CC(c1nc(C(C)(C)C)no1)S(=O)(=O)CC(=O)N1CCCC1 (stereo unspecified) | -2.21% |
| COc1cccc2c1ccn2CCC(=O)Nc1c2c(nn1C)CSC2 | 5.11% |
| c1cc(CN2CCC3(CC2)COC(COCC2CC2)C3)ccn1 (stereo unspecified) | -0.443% |
| Cc1nc(N2CCN(C(=O)C3CC3)CC2)c2c(n1)c(C)nn2C | 5.42% |
| COCCN1CCc2c(CNC(=O)c3nccn3C)cncc2C1 | -107% |
| CCc1nc(C2CCCN2C(=O)c2cnc3n[nH]c(C)c3c2)no1 (stereo unspecified) | 7.76% |
| COc1c(CNC2CCc3c(Cl)cccc32)c(C)nn1C (stereo unspecified) | 13.3% |
| CC(=O)N(C)c1nc(CN2CCN(Cc3nccn3C)CC2)cs1 | 8.82% |
| c1ccc(OCCNc2ncnc3sc4c(c23)CCNC4)cc1 | 45.4% |
| CC(=O)N1CCC(C(=O)NCCN2CCCC(C)C2)CC1 (stereo unspecified) | 10.7% |
| NC(=O)c1sc2ccccc2c1C1CCN(S(=O)(=O)N2CCOCC2)C1 (stereo unspecified) | 11.8% |
| Cn1cc(CN2CCC3(CC2)CN(C(=O)c2cnccn2)CCO3)cn1 | -5.49% |
| COc1ncc(C)cc1NC(=O)CCc1ccccn1 | -9.58% |
| Cc1cc(-c2cnn(CCNC(=O)C3CCCO3)c2C2CC2)on1 (stereo unspecified) | -4.07% |
| COc1ccc(-c2cc(CNc3ncnc4c3CCNCC4)no2)cc1 | 13.1% |
| CSCCCNC(=O)C1CCC(=O)N(C2CCCC2)C1 (stereo unspecified) | -11.1% |
| Cc1cccc2cc(CN3CCCN4CCC[C@H]4C3)c(=O)[nH]c12 | 2.67% |
| Cc1cn(Cc2ccc(F)c(F)c2)nc1N | -13.5% |
| N#Cc1ccnc(N2CCN(CC(O)c3ccc(F)c(F)c3)CC2)c1 (stereo unspecified) | 2.8% |
| CCOC(=O)c1ccc(NC(=O)Cn2cc(I)cn2)cc1 | 2.96% |
| CCOC(=O)NCCC(=O)NC(C)(C)c1ccc2c(c1)OCCO2 | -0.418% |
| Cc1n[nH]c(C)c1CNC(=O)CSCc1ccccc1Cl | -4.02% |
| COCCCC1(C(=O)O)CCCN(C(=O)c2ccc(Cl)cc2F)C1 (stereo unspecified) | -0.37% |

| Structure (SMILES) | cytotoxicity at 10 µM |
| --- | --- |
| Cc1ccc(-c2cccc(CC3(C(=O)O)CCOCC3)c2)c(C)c1 | -29.8% |
| CCOCCNCC1CCN(CCO)CC1 | -1.46% |
| Cn1cnc(-c2ccc(F)cc2)c1NC(=O)CCNC(=O)C(C)(C)C | 3.84% |
| COc1ccc(Cl)cc1CS(=O)(=O)CC(=O)N(C)Cc1ccccc1F | 2.53% |
| O=S(=O)(C1CC1)N1CC[C@H](OCC2CC2)[C@@H]1Cc1ccncc1 | 7.67% |
| CCOCC(O)CN1CCN(C(=O)CC(C)(C)C)CC1 (stereo unspecified) | -5.95% |
| COc1ccc(OC)c(C2CCN(C(=O)C3CCC(O)CC3)C2)c1 (stereo unspecified) | -1.65% |
| O=C(c1ccc(-n2cc(Br)cn2)cc1)N1CCN(c2cnccn2)CC1 | 1.52% |
| Cc1nc(C2(NCc3c(C)nn(C)c3N3CCOCC3)CCC2)no1 | 4.98% |
| CCCS(=O)(=O)N1CCOC2(CCCN(c3ccc(C)nn3)C2)C1 (stereo unspecified) | 2.08% |
| COCCN(Cc1coc(-c2cccc(Cl)c2)n1)C1CC1 | 3.92% |
| Cc1cnn(CCNCc2csc(-c3cccs3)n2)c1 | -9.91% |
| COCCC(=O)N1CCC2(CCN(Cc3cccc(F)c3)C2)C1 (stereo unspecified) | -60.2% |
| Cc1nonc1CN1CC[C@@](O)(C2CCC2)[C@H](C)C1 | 17.5% |
| O=C(O)[C@@H]1CN(C(=O)CN2Cc3ccccc3C2)C[C@H]1c1ccncc1 | 4.85% |
| CCOCC(=O)N1CCCn2c(nnc2Cn2cccc2)C1 | -130% |
| COCCN1CCN(CC(=O)N(C)Cc2ccsc2)CC1 | -153% |
| Fc1cccc(C2(CNC3CCCNC3)CCOCC2)c1 (stereo unspecified) | 0.979% |
| Cc1csc(CCNC(=O)C2CCCN(C3CCOCC3)C2)n1 (stereo unspecified) | 3.01% |
| CC(C)N1CC2(CCC1=O)CCN(c1ccnc3ccccc13)CC2 | 3.2% |
| CNC(=O)c1cccc(Nc2cnn(C)c2)c1 | 6.77% |
| CCn1c(CN(C)C(C)CSC)nc2c(F)cccc21 (stereo unspecified) | 5.73% |
| Cc1cccc(-c2noc(CN3CCCC3Cn3cccn3)n2)c1 (stereo unspecified) | 1.68% |

| Structure (SMILES) | cytotoxicity at 10 µM |
| --- | --- |
| Cc1csc(C(C#N)C(=O)Nc2ccccc2)n1 (stereo unspecified) | 12.6% |
| CCCc1ncc(CNC2(c3ccc(Cl)cc3)CCC2)cn1 | -9.48% |
| Cc1cccc(OCC2CCCN(C(=O)CN(C)C3CCNCC3)C2)c1 (stereo unspecified) | -8.4% |
| Cc1cncc(CN2CC[C@@](O)(CNC(=O)c3c[nH]cn3)[C@H](O)C2)c1 | -1.68% |
| COc1c(F)cc(-c2cccc3c2OC(CN)C3)cc1F (stereo unspecified) | -53.7% |
| CCS(=O)(=O)Nc1ccc(C(=O)NCCCN2CCCC2)cc1 | 1.83% |
| O=C(C1CCOc2ccccc21)N1CCOc2cccc(F)c21 (stereo unspecified) | 4.52% |
| CN1CCN([C@@H]2CN(C(=O)CCOc3ccccc3)C[C@H]2O)CC1 | 1.17% |
| Cc1nc(C2CCCNC2)cc(N(C)CCc2cn[nH]c2)n1 (stereo unspecified) | -9.91% |
| COCc1nc(N(C)CCSc2ccccc2)c2cnn(C)c2n1 | 1.98% |
| Cc1nc(C2CCN(C(=O)COC(C)C)CC2)cc(N2CCOCC2)n1 | -8.8% |
| O=C(Nc1ccccc1-c1ccccc1)NC1CCC2(C1)OCCO2 (stereo unspecified) | 8.84% |
| COCCNC(=O)Nc1cc2c(cc1SC)OCCO2 | -3.59% |
| OCCNc1nccc(-c2c[nH]nc2-c2ccco2)n1 | -6.47% |
| CC(c1nccs1)N(C)S(=O)(=O)NCc1ccccc1 (stereo unspecified) | -2.34% |
| CCCn1cnnc1CN(C)C(=O)C1CCC(=O)N(C2CCCC2)C1 (stereo unspecified) | 2.95% |
| CCN1CCN(C2CCN(Cc3nnc(C4CC4)o3)CC2)C1=O | 1.75% |
| NC(=O)c1cccc(CCNC(=O)N2Cc3ccccc3C2)c1 | -9.86% |
| Fc1cc(Cl)cnc1N1CCCC(c2nccn2Cc2ccncc2)C1 (stereo unspecified) | -2% |
